Measurements taken from PMC10448692 (ACS Omega, 2023).

Legend:
[1] = tested on: DNA (PDB ID: 1BNA); conditions: reported docking; cited from earlier work
[2] = Lipophilicity by shake flask, n-octanol/water partition; assay type: physicochemical; conditions: room temperature
Summary of the method: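 Shake-flask method. Each compound was added separately to n-octanol and to double-distilled water and shaken 24 h at room temperature to saturate each phase. Undissolved solid was removed by centrifugation or filtration, and the saturated solution was evaporated to dryness. Residue weight gave solubility, from which logS and logP were computed.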

Row | SMILES | docking energy with DNA [1] | experimental logP [2] | experimental logP ([2]; listed as Gly)
1 | O=C(O)CNC1CCCCC1 [CHgly, cyclohexyl glycine] | -5.71 kcal/mol | – | –
2 | NCC(=O)O [gly, Glycine] | – | −2.7 | –2.76
